# What was measured:
# [1] = molecular target: cGMP-inhibited 3',5'-cyclic phosphodiesterase 3B (Homo sapiens, UniProt Q13370); assay: Inhibition of human PDE3B using FAM-cAMP by fluorescence polarization assay
# Summary of the method: (§1)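 IMAP fluorescence polarization assay. 1 ng PDE3A or PDE3B with 100 nM FAM-cAMP in reaction buffer, 60 min at room temperature, then binding reagent (1:600) for 60 min. Read at ex 485/em 528 nm, duplicates. Activity scaled between no-enzyme FP (0%) and highest FP (100%). IC50 from sigmoidal fit over 0.01–100 µM.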
# [2] = molecular target: cGMP-inhibited 3',5'-cyclic phosphodiesterase 3A (Homo sapiens, UniProt Q14432); assay: Inhibition of human PDE3A using FAM-cAMP by fluorescence polarization assay; summary of the method: as §1
# Chain of cGMP-inhibited 3',5'-cyclic phosphodiesterase 3A (Q14432 whole entry): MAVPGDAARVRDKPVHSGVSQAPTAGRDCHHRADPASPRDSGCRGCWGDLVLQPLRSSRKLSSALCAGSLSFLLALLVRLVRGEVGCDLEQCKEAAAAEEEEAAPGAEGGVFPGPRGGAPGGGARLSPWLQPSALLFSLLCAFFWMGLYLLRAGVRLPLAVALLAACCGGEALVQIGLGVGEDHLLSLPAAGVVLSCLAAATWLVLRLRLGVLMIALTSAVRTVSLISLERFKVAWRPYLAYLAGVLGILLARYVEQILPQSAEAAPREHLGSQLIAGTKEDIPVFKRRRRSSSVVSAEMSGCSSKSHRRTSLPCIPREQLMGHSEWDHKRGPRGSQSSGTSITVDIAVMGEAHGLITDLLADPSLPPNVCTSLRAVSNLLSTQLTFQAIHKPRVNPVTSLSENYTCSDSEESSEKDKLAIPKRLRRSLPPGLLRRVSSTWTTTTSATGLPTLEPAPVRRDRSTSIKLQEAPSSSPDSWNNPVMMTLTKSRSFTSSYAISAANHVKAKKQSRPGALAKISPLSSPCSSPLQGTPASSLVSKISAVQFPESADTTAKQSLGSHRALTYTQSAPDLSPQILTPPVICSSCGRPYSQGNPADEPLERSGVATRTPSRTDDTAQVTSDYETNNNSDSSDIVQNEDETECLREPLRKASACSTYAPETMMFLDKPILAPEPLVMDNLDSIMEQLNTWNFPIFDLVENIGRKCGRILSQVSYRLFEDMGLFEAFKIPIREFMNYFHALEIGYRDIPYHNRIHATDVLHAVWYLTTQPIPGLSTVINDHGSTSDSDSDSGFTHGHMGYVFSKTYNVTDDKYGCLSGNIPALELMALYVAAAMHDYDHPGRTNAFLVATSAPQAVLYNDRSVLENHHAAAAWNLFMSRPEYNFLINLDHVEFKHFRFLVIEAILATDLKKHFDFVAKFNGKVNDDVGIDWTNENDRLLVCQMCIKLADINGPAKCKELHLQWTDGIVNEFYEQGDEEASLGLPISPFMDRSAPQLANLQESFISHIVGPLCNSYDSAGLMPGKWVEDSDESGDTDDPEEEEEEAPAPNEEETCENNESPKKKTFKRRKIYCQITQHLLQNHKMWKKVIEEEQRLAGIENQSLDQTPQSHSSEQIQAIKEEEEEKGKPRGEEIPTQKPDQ
# Cardiac atrium [3] = assay: Toxic cardiotonic activity in reserpine-pretreated and spontaneously beating rat atria assessed as chronotropic activity by measuring contractile frequency rate at 10 uM (reference value: 100%); type: toxicity
# Summary of the method: (§2)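 Male Wistar rats (250–350 g) given reserpine 5 mg/kg ip 24 h before euthanasia under thiopental 80 mg/kg ip. Whole atria mounted in Krebs–Henseleit (95% O2/5% CO2, 35–37 °C, pH 7.35–7.45) at ~0.5 g resting tension, equilibrated 40–50 min. Used only if unresponsive to tyramine 1.5 μM. Compound added cumulatively (1–100 μM). Isometric force and rate recorded, six atria per compound.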
# Cardiac atrium [4] = assay: Toxic cardiotonic activity in reserpine-pretreated and spontaneously beating rat atria assessed as chronotropic activity by measuring contractile frequency rate at 100 uM (reference value: 100%); type: toxicity; summary of the method: as §2
# Cardiac atrium [5] = assay: Cardiotonic activity in reserpine-pretreated and spontaneously beating rat atria assessed as inotropic activity by measuring contractile force at 10 uM (reference value: 100%); type: functional; summary of the method: as §2
# Cardiac atrium [6] = assay: Cardiotonic activity in reserpine-pretreated and spontaneously beating rat atria assessed as inotropic activity by measuring contractile force at 1 uM (reference value: 100%); type: functional; summary of the method: as §2
# Cardiac atrium [7] = assay: Cardiotonic activity in reserpine-pretreated and spontaneously beating rat atria assessed as inotropic activity by measuring contractile force at 100 uM (reference value: 100%); type: functional; summary of the method: as §2
# Cardiac atrium [8] = assay: Toxic cardiotonic activity in reserpine-pretreated and spontaneously beating rat atria assessed as chronotropic activity by measuring contractile frequency rate at 1 uM (reference value: 100%); type: toxicity; summary of the method: as §2
# Chain of cGMP-inhibited 3',5'-cyclic phosphodiesterase 3B (Q13370 whole entry): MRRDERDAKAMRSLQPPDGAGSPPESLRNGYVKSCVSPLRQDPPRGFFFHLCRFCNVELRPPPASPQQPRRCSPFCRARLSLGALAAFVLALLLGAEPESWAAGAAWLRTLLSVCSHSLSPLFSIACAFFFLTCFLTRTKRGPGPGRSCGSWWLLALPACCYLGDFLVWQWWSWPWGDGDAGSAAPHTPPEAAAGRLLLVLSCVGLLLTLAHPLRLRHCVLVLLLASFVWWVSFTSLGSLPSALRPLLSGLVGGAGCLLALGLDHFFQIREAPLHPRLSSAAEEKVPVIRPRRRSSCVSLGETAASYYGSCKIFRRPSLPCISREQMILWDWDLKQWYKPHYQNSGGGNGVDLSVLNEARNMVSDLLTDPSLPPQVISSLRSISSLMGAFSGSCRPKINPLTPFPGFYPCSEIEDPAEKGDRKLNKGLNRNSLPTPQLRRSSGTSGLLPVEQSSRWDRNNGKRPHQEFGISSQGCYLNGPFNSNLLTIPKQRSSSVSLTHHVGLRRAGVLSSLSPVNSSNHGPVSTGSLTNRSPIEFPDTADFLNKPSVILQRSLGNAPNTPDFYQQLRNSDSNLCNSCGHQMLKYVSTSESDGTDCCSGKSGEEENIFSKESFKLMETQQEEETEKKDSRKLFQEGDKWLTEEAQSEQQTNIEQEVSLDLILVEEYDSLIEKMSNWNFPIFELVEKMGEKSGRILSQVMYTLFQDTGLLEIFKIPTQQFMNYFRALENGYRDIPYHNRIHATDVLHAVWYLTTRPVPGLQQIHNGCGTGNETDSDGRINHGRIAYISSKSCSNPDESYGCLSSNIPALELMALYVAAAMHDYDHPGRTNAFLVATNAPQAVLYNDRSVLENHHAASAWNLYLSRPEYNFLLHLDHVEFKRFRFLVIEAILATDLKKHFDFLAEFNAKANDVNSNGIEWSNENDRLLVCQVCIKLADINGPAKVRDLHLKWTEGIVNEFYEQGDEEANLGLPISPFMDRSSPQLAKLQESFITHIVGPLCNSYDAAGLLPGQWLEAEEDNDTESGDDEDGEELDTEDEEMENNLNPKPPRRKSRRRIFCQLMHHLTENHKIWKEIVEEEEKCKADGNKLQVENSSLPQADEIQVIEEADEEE
Compound,IC50 [1] [µM],IC50 [2] [µM],Activity (Cardiac atrium [3]) [%],Activity (Cardiac atrium [4]) [%],Activity (Cardiac atrium [5]) [%],Activity (Cardiac atrium [6]) [%],Activity (Cardiac atrium [7]) [%],Activity (Cardiac atrium [8]) [%]
O=[N+]([O-])c1ccccc1-c1csc(-n2cc(-c3nnn[nH]3)cn2)n1,10.2,7.43,,,,,,
COc1ccc(C(=O)N2CCN(c3ccc4c(c3)CCC(=O)N4)CC2)cc1OC [VESNARINONE],14.5,11.2,112,121,125,105,150,105
